Measured values taken from ChEMBL document CHEMBL4392865, “Indole Diterpenoids from an Endophytic Penicillium sp” (J Nat Prod, 2019).

Experiments:
A2780 = assay: Cytotoxicity against human A2780 cells assessed as reduction in cell viability incubated for 72 hrs by MTT assay; format: functional, cell-based
J82 = assay: Cytotoxicity against human J82 cells assessed as reduction in cell viability incubated for 72 hrs by high content analysis based fluorescent live/dead assay; format: functional
Summary of the method: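 J82 bladder cancer cells were analysed by fluorescent live/dead staining. An imaging system gave direct counts of live and dead cells, and IC50 values were derived from these counts.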

L5178Y = assay: Cytotoxicity against mouse L5178Y cells assessed as reduction in cell viability incubated for 72 hrs by MTT assay; format: functional, cell-based
Summary of the method: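 Murine L5178Y lymphoma cells were the cells tested, with kahalalide F run in parallel as the positive control. The read-out was IC50.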

HEK293 = assay: Cytotoxicity against HEK293 cells assessed as reduction in cell viability incubated for 72 hrs by MTT assay; format: cell-based; settings: Homo sapiens, HEK293, 72 h
[1] = Selectivity index, ratio of IC50 for HEK293 cells to IC50 for human A2780 cells; format: toxicity; settings: HEK293 cells versus A2780 cells, read-out: Ratio IC50
Summary of the method: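 Selectivity index is the IC50 against HEK-293 cells divided by the IC50 against A2780 ovarian cancer cells, each from this paper's cytotoxicity testing.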

[2] = Homo sapiens, A2780, 72 h, read-out: IC50
[3] = Homo sapiens, J82, 72 h, read-out: IC50
[4] = Mus musculus, L5178Y, 72 h, read-out: IC50

CC1(C)CC2=C(Cc3cc(C(=O)C[C@@H]4CC[C@@]5(O)C6=CC(=O)[C@@H](C(C)(C)O)O[C@H]6CC[C@]5(C)[C@@]4(C)C(=O)O)c(N)cc32)C(C)(C)O1
IC50 (A2780; [2]): 51.5 µM
IC50 (J82; j82): Not Active
IC50 (L5178Y; l5178y): Not Active

CC(C)(O)[C@H]1O[C@H]2CC[C@@]3(C)[C@@H](CC[C@H]4Cc5c([nH]c6ccccc56)[C@@]43C)C2=C[C@H]1O
IC50 (A2780; [2]): 28.5 µM
IC50 (L5178Y; l5178y): Not Active

CC1(C)O[C@@]23CC[C@@]4(C)C(=CC[C@H]5Cc6c([nH]c7ccccc67)[C@@]54C)C2=CC(=O)[C@@H]1O3
IC50 (A2780; [2]): 12.2 µM
IC50 (HEK293): 21.7 µM
IC50 (J82; [3]): 42.1 µM
selectivity ratio [1]: 1.8
IC50 (L5178Y; [4]): 5.3 µM

CC1(C)CC2=C(Cc3cc4c5c([nH]c4cc32)[C@@]2(C)[C@@H](CC[C@@]3(O)C4=CC(=O)[C@@H](C(C)(C)O)OC4=CC[C@@]32C)C5)C(C)(C)O1
IC50 (A2780; [2]): 7.8 µM
IC50 (HEK293): 37.4 µM
IC50 (J82; [3]): 31.7 µM
selectivity ratio [1]: 4.8
IC50 (L5178Y; [4]): 8.1 µM

CC(C)(O)[C@@H]1CC[C@]2(C)[C@H](CC[C@@]3(C)[C@H]2CC[C@H]2Cc4c([nH]c5ccccc45)[C@@]23C)O1 [PASPALINE]
IC50 (A2780; [2]): 5.3 µM
IC50 (HEK293): 43 µM
selectivity ratio [1]: 8.1
IC50 (L5178Y; l5178y): Not Active

CC1(C)CC2=C(Cc3cc4c(cc32)NC(=O)[C@@]2(C)[C@@H](CC[C@@]3(O)C5=CC(=O)[C@@H](C(C)(C)O)O[C@H]5CC[C@@]32C)CC4=O)C(C)(C)O1
IC50 (A2780; [2]): 11.9 µM
IC50 (HEK293): 28.3 µM
IC50 (J82; [3]): 29.4 µM
selectivity ratio [1]: 2.4
IC50 (L5178Y; [4]): 7.6 µM

CC(C)(O)[C@H]1O[C@H]2CC[C@@]3(C)[C@@H](CC[C@H]4Cc5c([nH]c6ccccc56)[C@@]43C)C2=CC1=O [DEHYDROXYPAXILLINE]
IC50 (A2780; [2]): 17.1 µM
IC50 (L5178Y; l5178y): Not Active

CO[C@]12CC[C@@]3(C)[C@@](O)(CC[C@H]4Cc5c([nH]c6cc7c(cc56)CC5=C7CC(C)(C)OC5(C)C)[C@@]43C)C1=CC(=O)[C@@H](C(C)(C)O)O2
IC50 (A2780; [2]): 32.2 µM
IC50 (J82; [3]): 96.7 µM
IC50 (L5178Y; l5178y): Not Active

CC(C)(O)[C@H]1O[C@@]2(O)CC[C@@]3(C)[C@@H](CC[C@H]4Cc5c([nH]c6ccccc56)[C@@]43C)C2=CC1=O
IC50 (A2780; a2780): Not Active
IC50 (HEK293): 39.8 µM
IC50 (L5178Y; [4]): 6.2 µM

CC(C)=CCC[C@]1(C)[C@@H](O)CC[C@@]2(C)[C@H]1CC[C@H]1Cc3c([nH]c4ccccc34)[C@@]12C [EMINDOLE SB]
IC50 (A2780; [2]): 8.2 µM
IC50 (HEK293): 44.6 µM
selectivity ratio [1]: 5.4
IC50 (L5178Y; [4]): 18.3 µM

CC1(C)O[C@@]23CC[C@]4(C)c5cc6[nH]c7ccccc7c6cc5CC[C@H]4C2=CC(=O)[C@@H]1O3
IC50 (A2780; [2]): 8.7 µM
IC50 (HEK293): 28.5 µM
IC50 (J82; [3]): 40.6 µM
selectivity ratio [1]: 3.3
IC50 (L5178Y; [4]): 3.6 µM

CO[C@]12CC[C@@]3(C)[C@@](O)(CC[C@H]4Cc5c([nH]c6ccccc56)[C@@]43C)C1=CC(=O)[C@@H](C(C)(C)O)O2
IC50 (A2780; [2]): 12.2 µM
IC50 (J82; [3]): 55.3 µM
IC50 (L5178Y; l5178y): Not Active

CO[C@]12CC[C@@]3(C)[C@@](O)(CC[C@H]4CC(=O)c5cc6c(cc5NC(=O)[C@@]43C)C3=C(C6)C(C)(C)OC(C)(C)C3)C1=CC(=O)[C@@H](C(C)(C)O)O2
IC50 (A2780; [2]): 19.4 µM
IC50 (J82; [3]): 73 µM
IC50 (L5178Y; l5178y): Not Active

CC(C)=CCc1ccc2[nH]c3c(c2c1)C[C@@H]1CC[C@@]2(O)C4=CC(=O)[C@@H](C(C)(C)O)O[C@H]4CC[C@]2(C)[C@@]31C
IC50 (A2780; a2780): Not Active
IC50 (L5178Y; [4]): 12.9 µM

CC(C)(O)[C@H]1O[C@@]2(O)CC[C@@]3(C)C(=CC[C@H]4Cc5c([nH]c6ccccc56)[C@@]43C)C2=CC1=O
IC50 (A2780; a2780): Not Active
IC50 (HEK293): 27.9 µM
IC50 (L5178Y; [4]): 5.3 µM

CC1(C)CC2=C(Cc3cc4c5c([nH]c4cc32)[C@@]2(C)[C@@H](CC[C@@]3(O)C4=CC(=O)[C@@H](C(C)(C)O)O[C@H]4CC[C@@]32C)C5)C(C)(C)O1
IC50 (A2780; [2]): 12.8 µM
IC50 (L5178Y; [4]): 10.9 µM

CC(C)=CCc1ccc2[nH]c3c(c2c1)C[C@@H]1CC[C@@]2(O)C4=CC(=O)[C@@H]5O[C@@]4(CC[C@]2(C)[C@@]31C)OC5(C)C
IC50 (A2780; [2]): 19.8 µM
IC50 (L5178Y; l5178y): Not Active
